Rows were chosen to be rich in hits. Some 4.4% of all compounds tested hit in one or more screens of this group.
HIF activator: HIF pathway transcriptional activators, primary screen, cell-based, U2OS HRE-luciferase, luminescence. U2OS HRE-luciferase reporter; normalized: DMSO 0%, desferrioxamine 100%. activation, % at 7.5 µM (by protocol). 300,000 tested, 0.32% active. AID 1910, 2009;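 active means mean activation of at least 10% of the iron chelator positive control signal, with at least half of replicates also reaching 10%; inconclusive means mean and replicate majority disagree about reaching 10%; inactive means mean and most replicates under 10%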
HSF-1 act: HSF-1 activators, primary screen, NIH3T3-HGL cells, MG132 stress, luminescence, single point. NIH3T3-HGL HSF-1 luciferase reporter, 8 h; 100% = twice DMSO control signal. activation, % at 9 µM. 300,000 tested, 1.7% active;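 active means mean replicate activation of at least 50% with a set share of replicates each reaching 50%; inconclusive means only one of those two conditions met; inactive means mean below 50% and too few replicates reaching it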;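 further: 0% = median of the neutral control wells and 100% = twice that signal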
Calb FLC: C. albicans growth inhibition with fluconazole, primary screen, CaCi-2 strain, Alamar Blue fluorescence | C. albicans CaCi-2 (fluconazole-resistant clinical isolate) + fluconazole, 48 h | growth inhibition, % (no concentration beside the values) | 300,000 tested, 0.57% active;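 active means growth inhibition above about 58% in most replicates, limit read from the data, passing the limit was not always enough; inconclusive means exactly half the replicates above a set limit; inactive means most replicates below a set limit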;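 further: all wells also contain fluconazole at 8 µg/ml as a sub-toxic cotreatment; 0% = median of DMSO wells and 100% = median of geldanamycin control wells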
HSF1 inh: HSF1 inhibitors in luciferase reporter cells, primary screen, cell-based, NIH3T3, luminescence | NIH3T3-HGL HSE-luciferase, MG132-induced, luminescence 8 h; active compounds read low | activity change, negative = inhibition, % at 7.5 µM (by protocol) | 300,000 tested, 0.77% active | AID 2098, 2009;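 active means more than half of replicate wells show activity change below -50%, luminescence cut by over half; inconclusive means some wells, but at most half, below -50%; inactive means no replicate well below -50%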;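 further: luciferase reports HSF-1 transcriptional activity via heat shock element; 0% = median of DMSO wells and -100% = zero luminescence signal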
T cruzi repl: inhibitors of intracellular T. cruzi growth, primary screen, luminescence, NIH3T3 host cells. 300,000 tested, 1.4% active. AID 1885, 2009. T. cruzi beta-gal in NIH3T3, 90 h. inhibition, % (no concentration beside the values);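 active means mean inhibition across valid replicates above about 55%, limit read from the data; inconclusive means mean below that limit but half or more replicates reach it; inactive means mean below it, under half of replicates reach it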;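 further: signal also drops with host cell toxicity which is not excluded here; 0% = plate median of DMSO wells and 100% = zero luminescence signal; higher percent means less beta-gal luminescence so fewer parasites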
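Assay system: NIH/3T3 host cells with β-galactosidase reporter T. cruzi; input: 5,000 host fibroblasts per well; compound: single 50 nL compound addition per well in DMSO; timing: ≥90 h infection period, 3 h prior cell attachment; measured by: GalScreen β-gal luminescence, detergent lysis, 60 min; evaluation: percent inhibition of parasite-derived β-gal signal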
Starred values were filed as active, the others as inactive; u = inconclusive; x = no result shown.

SMILES	HIF activator	HSF-1 act	Calb FLC	HSF1 inh	T cruzi repl
COc1ccccc1N1CCN(C(=O)CN2C(=O)c3ccccc3S2(=O)=O)CC1	0	8	-1	-5	2
CCCCC(=O)Nc1sc(C(=O)N(CC)CC)c(C)c1C(=O)OC	0	-91	3	-88*	-11
N/C(=N\OC(=O)COc1cc(Cl)c(Cl)cc1Cl)c1ccccn1	1	93*	-17	40	29
COc1ccc(N2CCN(C(=O)CCCOc3cc(=O)n(C)c4ccccc34)CC2)cc1	-1	21	-11	9	14
CC1(C)CC(=O)C=C(NC2=CC3OC(c4ccccc4)OCC3OC2=O)C1 (stereo not given)	-1	116*	-9	77	-50
COc1cccc(C2C(C(N)=O)=C(C)Nc3nc(-c4cccc(Cl)c4)nn32)c1 (stereo not given)	0	99*	55	41	5
CC(/C=N/NC(=O)Cc1cccs1)=C\c1ccccc1	2	122*	-3	60	-6
Cc1cc(=O)[nH]c(N=N/C(=N/Nc2ccccc2C)c2ccccc2)n1	2	-10	-15	-5	40
COc1ccc(CNC(=O)C[C@H]2C(=O)N(c3ccccc3)C[C@@H]2Cc2ccccc2)cc1	0	-13	2	-12	12
O=C(CN1C2=NCCN2c2ccccc21)c1ccc(Br)s1	0	13	-20	-5	-22
O=C(CCNc1ccc(F)cc1)c1cccc([N+](=O)[O-])c1	0	13	-4	1	53
CCC(=O)NC(c1ccco1)c1cc(Cl)c2cccnc2c1O (stereo not given)	2	-78	90*	-72*	63*
COc1ccc(N=C2S/C(=C\c3ccc(N4CCOCC4)o3)C(=O)N2CCc2c[nH]c3ccccc23)cc1	-4	-29	-6	-27	56*
Cc1ccc(NS(=O)(=O)c2cccc3cccnc23)c(Cl)c1	0	3	64	-1	-2
COc1cccc(CNC(=O)CCC2CCCN(C/C=C/c3ccccc3OC)C2)c1 (stereo not given)	0	17	-8	10	66*
CC(C)(C)c1ccc(/C=N/Nc2ccc(C(=O)O)cc2)cc1	-2	-87	6	-86*	7
Cc1cc(C)n2nc(/C(C#N)=C/c3ccccn3)c(C#N)c2n1	0	99*	-10	71	-42
Cc1ccc([N+](=O)[O-])c(OCCCN2C(=O)NC(C)(C)C2=O)c1	0	12	46	3	-11
O=C(NNc1ccc(Cl)cc1)c1c(F)cccc1Cl	0	19	83*	7	x
O=C(Nc1ccc(OCc2ccccc2)cc1)c1cccnc1	x	38	20	6	-12
O=C(NNc1ccccc1)C(=O)NNS(=O)(=O)c1ccc([N+](=O)[O-])cc1	0	0	-20	-1	61*
Cc1ccc(NC(=O)Cn2c(-c3ccc(F)cc3)cnc2SCC(=O)Nc2c(C)cccc2C)cc1	0	-15	-14	-7	-26
Cc1cccc(C(C(=O)NCc2ccc(F)cc2)N(C(=O)c2csnn2)C2CC2)c1 (stereo not given)	0	7	2	6	-4
O=C(O)c1ccc(N=NNc2cccc([N+](=O)[O-])c2)cc1	1	27	19	-3	1
CN(CC1CCCO1)S(=O)(=O)c1ccc(C(=O)Nc2ccc(S(N)(=O)=O)cc2)cc1 (stereo not given)	-1	-5	-2	-3	9
SMILES	HIF activator	HSF-1 act	Calb FLC	HSF1 inh	T cruzi repl
COc1cccc(SCc2noc(C(=O)NCCC(C)C)c2C(=O)NCCC(C)C)c1	0	-13	6	-7	30
Cn1ncc(Br)c1C(=O)N1CCOCC1	0	55*	-2	12	-14
CC(=O)c1cccc(NC(=S)NC(=O)c2cccc(C)c2)c1	4	64*	24	24	13
O=C(N/N=C/c1cc(Cl)ccc1O)c1ccccc1Br	10*	8	44	4	18
O=C(Cc1ccc(F)cc1)N1CCC2(CC1)NCCc1[nH]cnc12	0	29	20	11	-1
O=C1c2ccccc2C(=O)N1CCCCN(C(=O)c1cc2ccccc2oc1=O)c1ccc(F)cc1F	x	x	-1	x	-12
COc1ccc(CN2CCNC(=O)C2CC(=O)NC2CCCC2)c(OC)c1 (stereo not given)	55*	-1	-9	2	-15
Cc1ccc(S(=O)(=O)c2c(N)n(/N=C/c3ccco3)c3nc4ccccc4nc23)cc1	0	37	u	33	78*
CN(C)c1ccc(CNCCC(Cc2ccccc2)c2ccco2)cc1 (stereo not given)	0	5	-28	-4	61*
Cc1cc(C)n(-c2ccc(NC(=O)C3CCN(Cc4ccccn4)CC3)cc2)n1	0	6	8	-1	-10
COc1cc(C(=O)NNC(=S)NC(=O)c2ccc(F)cc2)cc(OC)c1OC	0	-18	-4	-3	65*
CCOc1cccc(-c2nn(-c3ccccc3)cc2/C=C(/C#N)C(=O)NCCCn2ccnc2)c1	0	30	2	-4	28
Cc1ccccc1Cn1cc(C)c(=O)[nH]c1=O	0	-4	-2	-4	-14
O=C(O)CC(Cc1ccc(Br)cc1)C(=O)O (stereo not given)	0	-81	-8	-76*	-11
CCc1ccc(NC(=O)c2ccc(NC(=O)C3CCCO3)cc2)cc1 (stereo not given)	1	12	5	0	-7
CCOc1cc(/C=N/NC(=O)c2cccnc2)ccc1OCC(N)=O	x	x	107*	x	x
COc1ccc(CCNC(=O)C(=O)NCC2CCCN2S(=O)(=O)c2cc(C)ccc2C)cc1 (stereo not given)	0	-3	-7	-6	2
Cc1ccc(CNC(=O)CSc2nnc(CNC(=O)c3ccccc3)o2)cc1	0	17	-11	-1	-1
Cc1cc(C)n(C2CC(=O)N(c3ccc(C)c(Cl)c3)C2=O)n1 (stereo not given)	0	11	u	4	-11
CC(C)c1csc(CN2CCN(Cc3ccccc3)C(CCO)C2)n1 (stereo not given)	0	-6	7	-6	5
O=S(=O)(c1ccsc1)N1CC=C(c2ccccc2)CC1	1	-8	-2	0	15
COc1ccc(Cn2c(CCC(=O)Nc3ccccc3OC)nc3cccnc32)cc1	0	0	6	0	-1
CN1CCN(c2ccc(-c3ccc4ccccc4n3)cc2)CC1	-6	-91	-4	-90*	44
Cc1c(Cl)cccc1NC(=O)CCCn1cnc([N+](=O)[O-])n1	0	5	-10	0	56*
Cc1nc(Nc2ccncc2)c2oc3ccccc3c2n1	0	14	-1	7	73*
SMILES	HIF activator	HSF-1 act	Calb FLC	HSF1 inh	T cruzi repl
COc1ccc(NC(=O)C(OC)c2ccccc2)cc1Cl (stereo not given)	-17	8	-2	1	-11
Oc1c(Cl)cc(Cl)cc1/C=N/NC(=S)NC1CC2C=CC1C2 (stereo not given)	2	52*	17	12	-3
CNc1ncc(C(=O)c2ccc(-c3ccccc3)cc2)s1	3	36	3	17	1
CCN1CCCc2cc(CN(CCN3CCOCC3)C(=S)Nc3ccccc3OC)ccc21	0	-5	1	0	57*
COCC(=O)Nc1cc(C(=O)Nc2cccc(C)c2C)ccc1Cl	x	9	-1	2	-10
Cc1oc(-c2ccccc2Cl)nc1CN1CCCCC1c1cccnc1 (stereo not given)	-1	-8	12	3	59*
